Active and inactive are the calls of the source. The rule behind the calls is not given here.
Key:
Mus musculus [1] = experiment: In vivo hypoglycemic activity expressed as percent glucose normalization in db/db mice at 0.25 mg/Kg; type: functional
Mus musculus [2] = experiment: In vivo hypoglycemic activity expressed as percent glucose normalization in db/db mice at 0.5 mg/Kg; type: functional
Mus musculus [3] = experiment: In vivo hypoglycemic activity expressed as percent glucose normalization in db/db mice at 1 mg/Kg; type: functional
Mus musculus [4] = experiment: In vivo hypoglycemic activity expressed as percent glucose normalization in db/db mice at 5 mg/Kg; type: functional
Mus musculus [5] = experiment: In vivo hypoglycemic activity expressed as percent glucose normalization in db/db mice at 0.1 mg/Kg; type: functional
Mus musculus [6] = experiment: In vivo hypoglycemic activity expressed as percent glucose normalization in db/db mice at 0.1 mg/Kg; Inactive; type: functional, organism-based
Mus musculus [7] = experiment: In vivo hypoglycemic activity expressed as percent glucose normalization in db/db mice at 0.01 mg/Kg; type: functional
Mus musculus [8] = experiment: In vivo hypoglycemic activity expressed as percent glucose normalization in db/db mice at 0.05 mg/Kg; type: functional
Mus musculus [9] = experiment: In vivo hypoglycemic activity expressed as percent glucose normalization in db/db mice at 5 mg/Kg; Not tested; type: functional
Mus musculus [10] = experiment: In vivo hypoglycemic activity expressed as percent glucose normalization in ob/ob mice at 0.01 mg/Kg; type: functional
Procedure, shortened: (§1)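 ob/ob mice received oral gavage once daily for 4 days in 0.25% (w/v) methylcellulose in water. Retro-orbital blood was taken before treatment and 24 h after the fourth dose. Glucose was measured by the hexokinase UV method. Results are % glucose normalization relative to vehicle (0%) and englitazone 100 mg/kg (100%), with significance at p<0.05.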

Mus musculus [11] = experiment: In vivo hypoglycemic activity expressed as percent glucose normalization in ob/ob mice at 0.1 mg/Kg; type: functional; procedure, shortened: as §1
Mus musculus [12] = experiment: In vivo hypoglycemic activity expressed as percent glucose normalization in ob/ob mice at 1 mg/Kg; type: functional; procedure, shortened: as §1
Mus musculus [13] = experiment: In vivo hypoglycemic activity expressed as percent glucose normalization in db/db mice at 2.5 mg/Kg; type: functional
Mus musculus [14] = experiment: In vivo hypoglycemic activity expressed as percent glucose normalization in ob/ob mice at 0.01 mg/Kg; Inactive; type: functional, organism-based; procedure, shortened: as §1
Mus musculus [15] = experiment: In vivo hypoglycemic activity expressed as percent glucose normalization in db/db mice at 0.05 mg/Kg; Inactive; type: functional, organism-based

Structure (SMILES) | Glucose normalisation (Mus musculus [2]) [%] | Glucose normalisation (Mus musculus [3]) [%] | Glucose normalisation (Mus musculus [4]) [%] | Glucose normalisation (Mus musculus [5]) [%] | Glucose normalisation (Mus musculus [7]) [%] | other results
Cc1oc(-c2ccccc2)nc1Cc1cc2cc(CC(Sc3ccccc3)C(=O)O)ccc2o1 (stereo not drawn) | 100 | 90 | 70 | 86 |  | Glucose normalisation (Mus musculus [1]): 92%
Cc1oc(-c2ccccc2)nc1Cc1cc2cc(CC(SCc3ccccc3)C(=O)O)ccc2o1 (stereo not drawn) | 93 | 88 | 100 |  |  | Glucose normalisation (Mus musculus [1]): 72%; Glucose normalisation (Mus musculus [6]): inactive
CCO[C@H](Cc1ccc2oc(Cc3nc(-c4ccccc4)oc3C)cc2c1)C(=O)O |  | 74 |  | 19 | 16 | 
CCCOC(Cc1ccc2oc(Cc3nc(-c4ccccc4)oc3C)cc2c1)C(=O)O (stereo not drawn) |  | 100 | 100 | 100 | 43 | Glucose normalisation (Mus musculus [8]): 76%
CCOC(C(=O)O)c1ccc2oc(Cc3nc(-c4ccccc4)oc3C)cc2c1 (stereo not drawn) |  |  |  |  |  | Glucose normalisation (Mus musculus [9]): 9%
CCOC(CCc1ccc2oc(Cc3nc(-c4ccccc4)oc3C)cc2c1)C(=O)O (stereo not drawn) | 75 | 90 | 100 |  |  | Glucose normalisation (Mus musculus [1]): 13%
CCOC(Cc1ccc2oc(Cc3nc(-c4ccccc4)oc3C)cc2c1)C(=O)O (stereo not drawn) |  |  | 100 | 100 | 69 | Glucose normalisation (Mus musculus [1]): 100%; Glucose normalisation (Mus musculus [8]): 97%
CCOC(Cc1ccc2oc(Cc3nc(-c4ccco4)oc3C)cc2c1)C(=O)O (stereo not drawn) |  | 100 |  | 100 | 63 | 
CCCCCCCCSC(Cc1ccc2oc(Cc3nc(-c4ccccc4)oc3C)cc2c1)C(=O)O (stereo not drawn) | 100 | 75 | 96 | 14 |  | Glucose normalisation (Mus musculus [1]): 99%
CCOC(Cc1ccc2oc(Cc3nc(-c4cccs4)oc3C)cc2c1)C(=O)O (stereo not drawn) |  | 100 |  | 100 | 98 | Glucose normalisation (Mus musculus [8]): 100%
Cc1oc(-c2ccccc2)nc1Cc1cc2cc(CC(OCc3ccccc3)C(=O)O)ccc2o1 (stereo not drawn) |  |  |  | 100 | 74 | Glucose normalisation (Mus musculus [8]): 100%
C=CCOC(Cc1ccc2oc(Cc3nc(-c4ccccc4)oc3C)cc2c1)C(=O)O (stereo not drawn) |  | 85 | 92 | 85 | 27 | Glucose normalisation (Mus musculus [8]): 91%
CCCSC(Cc1ccc2oc(Cc3nc(-c4ccccc4)oc3C)cc2c1)C(=O)O (stereo not drawn) | 82 | 69 | 94 |  |  | Glucose normalisation (Mus musculus [1]): 39%
Cc1oc(-c2ccccc2)nc1Cc1cc2cc(CC(OCCCO)C(=O)O)ccc2o1 (stereo not drawn) |  |  |  | 91 |  | Glucose normalisation (Mus musculus [8]): 19%
CSC(Cc1ccc2oc(Cc3nc(-c4ccccc4)oc3C)cc2c1)C(=O)O (stereo not drawn) | 100 | 89 |  | 26 |  | Glucose normalisation (Mus musculus [1]): 16%
C#CCOC(Cc1ccc2oc(Cc3nc(-c4ccccc4)oc3C)cc2c1)C(=O)O (stereo not drawn) |  | 74 | 100 |  |  | 
Cc1ccccc1-c1nc(Cc2cc3cc(CC4SC(=O)NC4=O)ccc3o2)c(C)o1 (stereo not drawn) |  |  |  |  |  | Glucose normalisation (Mus musculus [10]): 11%; Glucose normalisation (Mus musculus [11]): 91%; Glucose normalisation (Mus musculus [12]): 100%
CCCS[C@@H](Cc1ccc2oc(Cc3nc(-c4ccccc4)oc3C)cc2c1)C(=O)O | 52 | 91 |  |  |  | Glucose normalisation (Mus musculus [13]): 69%
CCSC(Cc1ccc2oc(Cc3nc(-c4ccccc4)oc3C)cc2c1)C(=O)O (stereo not drawn) | 80 | 60 | 86 |  |  | Glucose normalisation (Mus musculus [1]): 3%
Cc1oc(C2CCCCC2)nc1Cc1cc2cc(CC3SC(=O)NC3=O)ccc2o1 (stereo not drawn) |  |  |  |  |  | Glucose normalisation (Mus musculus [14]): inactive; Glucose normalisation (Mus musculus [11]): 90%; Glucose normalisation (Mus musculus [12]): 100%
CCOC(Cc1ccc2oc(Cc3nc(-c4ccc(OC)cc4)oc3C)cc2c1)C(=O)O (stereo not drawn) |  | 100 |  | 100 | 46 | Glucose normalisation (Mus musculus [15]): inactive
CCCS[C@H](Cc1ccc2oc(Cc3nc(-c4ccccc4)oc3C)cc2c1)C(=O)O | 45 | 56 |  |  |  | Glucose normalisation (Mus musculus [13]): 75%
COC(Cc1ccc2oc(Cc3nc(-c4ccccc4)oc3C)cc2c1)C(=O)O (stereo not drawn) |  | 100 | 94 | 83 | 44 | Glucose normalisation (Mus musculus [8]): 82%
CCO[C@@H](Cc1ccc2oc(Cc3nc(-c4ccccc4)oc3C)cc2c1)C(=O)O |  |  |  | 100 | 78 | 
Cc1oc(-c2ccccc2)nc1Cc1cc2cc(CC3SC(=O)NC3=O)ccc2o1 (stereo not drawn) |  |  |  |  |  | Glucose normalisation (Mus musculus [10]): 76%; Glucose normalisation (Mus musculus [11]): 93%
Cc1oc(-c2ccc(Cl)cc2)nc1Cc1cc2cc(CC3SC(=O)NC3=O)ccc2o1 (stereo not drawn) |  |  |  |  |  | Glucose normalisation (Mus musculus [10]): 0%; Glucose normalisation (Mus musculus [11]): 100%; Glucose normalisation (Mus musculus [12]): 100%
Cc1oc(-c2cccc(F)c2)nc1Cc1cc2cc(CC3SC(=O)NC3=O)ccc2o1 (stereo not drawn) |  |  |  |  |  | Glucose normalisation (Mus musculus [10]): 12%; Glucose normalisation (Mus musculus [11]): 88%; Glucose normalisation (Mus musculus [12]): 100%
Cc1cccc(-c2nc(Cc3cc4cc(CC5SC(=O)NC5=O)ccc4o3)c(C)o2)c1 (stereo not drawn) |  |  |  |  |  | Glucose normalisation (Mus musculus [10]): 78%; Glucose normalisation (Mus musculus [11]): 79%; Glucose normalisation (Mus musculus [12]): 100%

— ChEMBL document CHEMBL1129423, “Hypoglycemic activity of a series of alpha-alkylthio and alpha-alkoxy carboxylic acids related to ciglitazone” (J Med Chem, 1996)
